Test results: ChEMBL document CHEMBL1122118, “Novel opiates and antagonists. 4. 7-Alkanoylhydromorphones” (1982)
Activity calls are given as the source filed them. The calls are words filed in the database; no cut-off is given here.

Species on record: Mus musculus
Assay: Agonistic activity by mouse acetic acid writhing test.
Format: functional

Q: `CN1CC[C@]23c4c5ccc(O)c4O[C@H]2C(=O)CC[C@H]3[C@H]1C5` [HYDROMORPHONE] was tested. Which ED50 did it give?
A: 0.08 mg/kg

Q: Which ED50 does the source give for `CO[C@@]12CC[C@@]3(C[C@@H]1[C@](C)(O)C(C)(C)C)[C@H]1Cc4ccc(O)c5c4[C@@]3(CCN1CC1CC1)[C@H]2O5` [BUPRENORPHINE] here?
A: 0.13 mg/kg

Q: With `CCCCCCC(=O)C1CC2C3Cc4ccc(OC)c5c4C2(CCN3CC2CC2)C(O5)C1=O.Cl` (stereo not drawn) as the compound, how does the ED50 read?
A: > 10 mg/kg

Q: `CCCC(=O)C1CC2C3Cc4ccc(O)c5c4C2(CCN3C)C(O5)C1=O` (stereo not drawn) was tested. Which ED50 did it give?
A: 5.2 mg/kg

Q: `CCCCC(=O)C1CC2C3Cc4ccc(OC)c5c4C2(CCN3CC2CC2)C(O5)C1=O` (stereo not drawn) was tested. Which ED50 did it give?
A: > 10 mg/kg

Q: For `COc1ccc2c3c1OC1C(=O)C(C(C)=O)CC4C(C2)N(CC2CC2)CCC314` (stereo not drawn), which ED50 is on record?
A: > 10 mg/kg

Q: `CC(=O)C1CC2C3Cc4ccc(O)c5c4C2(CCN3CC2CC2)C(O5)C1=O` (stereo not drawn) was tested. Which ED50 did it give?
A: 4 mg/kg

Q: `CCCCCC(=O)C1CC2C3Cc4ccc(OC)c5c4C2(CCN3C)C(O5)C1=O` (stereo not drawn) was tested. Which ED50 did it give?
A: 4 mg/kg

Q: With `COc1ccc2c3c1O[C@H]1C(=O)CC[C@H]4[C@@H](C2)N(C)CC[C@]314` [HYDROCODONE] as the compound, how does the ED50 read?
A: 1.06 mg/kg

Q: With `O=C1CCC2C3Cc4ccc(O)c5c4C2(CCN3CC2CC2)C1O5` (stereo not drawn) as the compound, how does the ED50 read?
A: 1.3 mg/kg

Q: With `COc1ccc2c3c1OC1C(=O)C(C(C)=O)CC4C(C2)N(C)CCC314` (stereo not drawn) as the compound, how does the ED50 read?
A: 23.5 mg/kg

Q: `CCCCCCC(=O)C1CC2C3Cc4ccc(O)c5c4C2(CCN3CC2CC2)C(O5)C1=O` (stereo not drawn) was tested. Which ED50 did it give?
A: 0.4 mg/kg

Q: For `COc1ccc2c3c1OC1C(=O)CCC4C(C2)N(CC2CC2)CCC314` (stereo not drawn), which ED50 is on record?
A: 17 mg/kg

Q: Which ED50 does the source give for `CCC(=O)C1CC2C3Cc4ccc(OC)c5c4C2(CCN3CC2CC2)C(O5)C1=O` (stereo not drawn) here?
A: > 10 mg/kg

Q: Which ED50 does the source give for `O=C(c1ccc(F)cc1)C1CC2C3Cc4ccc(O)c5c4C2(CCN3CC2CC2)C(O5)C1=O` (stereo not drawn) here?
A: > 10 mg/kg

Q: `CCCC(=O)C1CC2C3Cc4ccc(OC)c5c4C2(CCN3CC2CC2)C(O5)C1=O` (stereo not drawn) was tested. Which ED50 did it give?
A: 2.8 mg/kg

Q: `CN1CC[C@]23c4c5ccc(O)c4O[C@H]2[C@@H](O)C=C[C@H]3[C@H]1C5` [MORPHINE] was tested. Which ED50 did it give?
A: 0.79 mg/kg

These compounds were tested on Mus musculus (assay: Agonistic activity was measured by Mouse acetic acid writhing test; IA is Inactive at highest dose tested (10 mg/Kg)).
Format: functional, organism-based

Q: With `CCCC(=O)C1CC2C3Cc4ccc(OC)c5c4C2(CCN3C)C(O5)C1=O` (stereo not drawn) as the compound, how does the ED50 read?
A: inactive

Q: Which ED50 does the source give for `CC(C)(C)CC(=O)C1CC2C3Cc4ccc(O)c5c4C2(CCN3CC2CC2)C(O5)C1=O` (stereo not drawn) here?
A: inactive

Q: With `CCC(=O)C1CC2C3Cc4ccc(O)c5c4C2(CCN3CC2CC2)C(O5)C1=O` (stereo not drawn) as the compound, how does the ED50 read?
A: inactive

Q: For `COc1ccc2c3c1OC1C(=O)C(C(=O)c4ccc(F)cc4)CC4C(C2)N(CC2CC2)CCC314` (stereo not drawn), which ED50 is on record?
A: inactive

Species on record: Rattus norvegicus
Assay: Antagonistic activity was measured by Rat tail-flick morphine antagonist procedure
Format: functional
How it was run: (§1)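 Rat tail-flick test: the compound's ability to block analgesia from a fixed challenge dose of morphine was scored across a dose-response.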

Q: With `CCCCCCC(=O)C1CC2C3Cc4ccc(OC)c5c4C2(CCN3CC2CC2)C(O5)C1=O.Cl` (stereo not drawn) as the compound, how does the AD50 read?
A: >10 mg/kg

Q: With `O=C(c1ccccc1)C1CC2C3Cc4ccc(O)c5c4C2(CCN3CC2CC2)C(O5)C1=O` (stereo not drawn) as the compound, how does the AD50 read?
A: 0.24 mg/kg

Q: Which AD50 does the source give for `CC(C)(C)CC(=O)C1CC2C3Cc4ccc(O)c5c4C2(CCN3CC2CC2)C(O5)C1=O` (stereo not drawn) here?
A: >10 mg/kg

Q: `COc1ccc2c3c1OC1C(=O)C(C(C)=O)CC4C(C2)N(CC2CC2)CCC314` (stereo not drawn) was tested. Which AD50 did it give?
A: >10 mg/kg

Q: How did the AD50 turn out when `CC(=O)C1CC2C3Cc4ccc(O)c5c4C2(CCN3CC2CC2)C(O5)C1=O` (stereo not drawn) was run?
A: 1.3 mg/kg

Q: With `CCCCC(=O)C1CC2C3Cc4ccc(O)c5c4C2(CCN3CC2CC2)C(O5)C1=O` (stereo not drawn) as the compound, how does the AD50 read?
A: 3.3 mg/kg

Q: With `CCCCCC(=O)C1CC2C3Cc4ccc(O)c5c4C2(CCN3CC2CC2)C(O5)C1=O` (stereo not drawn) as the compound, how does the AD50 read?
A: 22 mg/kg

Q: Which AD50 does the source give for `O=C1CCC2C3Cc4ccc(O)c5c4C2(CCN3CC2CC2)C1O5` (stereo not drawn) here?
A: 0.19 mg/kg

Q: Which AD50 does the source give for `CCC(=O)C1CC2C3Cc4ccc(O)c5c4C2(CCN3CC2CC2)C(O5)C1=O` (stereo not drawn) here?
A: 0.52 mg/kg

Q: How did the AD50 turn out when `COc1ccc2c3c1OC1C(=O)C(C(=O)C(C)C)CC4C(C2)N(CC2CC2)CCC314` (stereo not drawn) was run?
A: 2.8 mg/kg

Q: For `COc1ccc2c3c1OC1C(=O)CCC4C(C2)N(CC2CC2)CCC314` (stereo not drawn), which AD50 is on record?
A: 3.4 mg/kg

Q: Which AD50 does the source give for `CCC(=O)C1CC2C3Cc4ccc(OC)c5c4C2(CCN3CC2CC2)C(O5)C1=O` (stereo not drawn) here?
A: 6.5 mg/kg

Q: For `CCCC(=O)C1CC2C3Cc4ccc(O)c5c4C2(CCN3CC2CC2)C(O5)C1=O` (stereo not drawn), which AD50 is on record?
A: 2.6 mg/kg

Q: For `COc1ccc2c3c1OC1C(=O)C(C(=O)c4ccc(F)cc4)CC4C(C2)N(CC2CC2)CCC314` (stereo not drawn), which AD50 is on record?
A: >10 mg/kg

Q: Which AD50 does the source give for `O=C(c1ccc(F)cc1)C1CC2C3Cc4ccc(O)c5c4C2(CCN3CC2CC2)C(O5)C1=O` (stereo not drawn) here?
A: ~10 mg/kg

Q: `CCCC(=O)C1CC2C3Cc4ccc(OC)c5c4C2(CCN3CC2CC2)C(O5)C1=O` (stereo not drawn) was tested. Which AD50 did it give?
A: 8.1 mg/kg

Q: Which AD50 does the source give for `COc1ccc2c3c1OC1C(=O)C(C(=O)c4ccccc4)CC4C(C2)N(CC2CC2)CCC314` (stereo not drawn) here?
A: 8 mg/kg

Q: How did the AD50 turn out when `CC(C)C(=O)C1CC2C3Cc4ccc(O)c5c4C2(CCN3CC2CC2)C(O5)C1=O` (stereo not drawn) was run?
A: 0.81 mg/kg

These compounds were tested on Rattus norvegicus (assay: Antagonistic activity was measured by Rat tail-flick morphine antagonist procedure; IA is Inactive at highest dose tested (10 mg/Kg)).
Format: functional, organism-based
How it was run: as §1

Q: `CCCCC(=O)C1CC2C3Cc4ccc(OC)c5c4C2(CCN3CC2CC2)C(O5)C1=O` (stereo not drawn) was tested. Which AD50 did it give?
A: inactive

Q: With `CCCCCCC(=O)C1CC2C3Cc4ccc(O)c5c4C2(CCN3CC2CC2)C(O5)C1=O` (stereo not drawn) as the compound, how does the AD50 read?
A: inactive

Q: Which AD50 does the source give for `CCCCCC(=O)C1CC2C3Cc4ccc(OC)c5c4C2(CCN3CC2CC2)C(O5)C1=O` (stereo not drawn) here?
A: inactive

Species on record: Rattus norvegicus
Assay: Antagonistic activity was measured by Rat tail-flick morphine antagonist procedure; unable to achieve satisfactory dose response
Format: functional, organism-based
How it was run: as §1

Q: How did the AD50 turn out when `CO[C@@]12CC[C@@]3(C[C@@H]1[C@](C)(O)C(C)(C)C)[C@H]1Cc4ccc(O)c5c4[C@@]3(CCN1CC1CC1)[C@H]2O5` [BUPRENORPHINE] was run?
A: unable to achieve satisfactory dose response
